Type in all cases: functional
One test concerns COLO 205. As to the kind of experiment: Cytotoxicity against colon […] cell lines. As to conditions: Homo sapiens. The method, boiled down:
(§1)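 NCI human tumor cell line screen. Growth inhibition was read across a test range of 10^-4 to 10^-8 M. GI50 is the concentration giving 50% growth inhibition.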

In the next test the test system is CCRF-CEM. As to the kind of experiment: Cytotoxicity against leukemia CCRF-CEM cell lines. The settings on record: Homo sapiens. The method, boiled down:
as §1

A further test deals with SF-295. Put plainly: Cytotoxicity against CNS SF-295 cell lines. As to conditions: Homo sapiens. The method, boiled down:
as §1

A further test has as its system DU-145. Put plainly: Cytotoxicity against prostate DU-145 cell lines. As to conditions: Homo sapiens. The method, boiled down:
as §1

For test [1], the system named is Panel (Carcinoma cell lines). As to the kind of experiment: Mean graph midpoint growth inhibition of human cancer cell lines. The method, boiled down: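 Mean graph midpoint: the average GI50 across all human cancer cell lines successfully tested (~55) in the NCI screen. Values below or above the 10^-4 to 10^-8 M test range were set to the minimum (10^-8 M) or maximum (10^-4 M) concentration screened.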

For another test, the system named is LOX IMVI. Put plainly: Cytotoxicity against melanoma LOXIMVI cell lines. The settings on record: Homo sapiens. The essentials: as §1
In another test the test system is MDA-MB-435. As to the kind of experiment: Cytotoxicity against breast MDA-MB-435 cell lines. As to conditions: Homo sapiens. The method, boiled down: as §1
For another test, the system named is NCI-H23. As to the kind of experiment: Cytotoxicity against lung NCI-H23 cell lines. As to conditions: Homo sapiens. The essentials: as §1
For another test, the system named is OVCAR-5. Put plainly: Cytotoxicity against ovarian OVCAR-5 cell lines. The settings on record: Homo sapiens. The essentials:
as §1

The next test deals with SN12C. As to the kind of experiment: Cytotoxicity against renal SN12C cell lines. As to conditions: Homo sapiens. The essentials: as §1

Experimental findings from ChEMBL document CHEMBL1134690, “Preparation and cytotoxicity toward cancer cells of mono(arylimino) derivatives of beta-lapachone” (2001) are described below.

`Cc1ccc(/N=C2\C(=O)C3=C(OC(C)(C)CC3)c3ccccc32)cc1`: the GI50 (as a rule, the concentration giving 50% growth inhibition) was determined as 1800 nM in the test with COLO 205; 2560 nM in the test with CCRF-CEM; 1260 nM with SF-295; 1760 nM in the test on DU-145; 300 nM with LOX IMVI; 190 nM in the test on MDA-MB-435. Further, the results for the GI50 in the test with NCI-H23, in the test on OVCAR-5 and with SN12C were 920 nM, 2030 nM and 460 nM, respectively. In test [1], this molecule gave an MGM of 0.89 µM.

Regarding `COc1ccc(/N=C2\C(=O)C3=C(OC(C)(C)CC3)c3ccccc32)cc1`, the 50% growth inhibitory concentration (GI50) in the test on COLO 205 came out at 1020 nM; in the test with CCRF-CEM, 1540 nM; in the test with SF-295 it was 880 nM; in the test with DU-145 it was 870 nM; in the test on LOX IMVI, 890 nM; in the test with MDA-MB-435 it was 96 nM. Also, the GI50 with NCI-H23 was 1170 nM; in the test on OVCAR-5, 12300 nM; with SN12C, 900 nM. In test [1], this molecule registered an MGM of 1.15 µM.

As for `CC1(C)CCC2=C(O1)c1ccccc1/C(=N/c1ccc([N+](=O)[O-])cc1)C2=O`, the GI50 with COLO 205 amounted to 16800 nM; with CCRF-CEM it was 19600 nM; in the test on SF-295, 14900 nM; with DU-145 it was 16800 nM; in the test on LOX IMVI, 7590 nM; in the test with MDA-MB-435, 15800 nM. Also, the GI50 was 18300 nM in the test with NCI-H23, 14500 nM with OVCAR-5 and 15900 nM in the test with SN12C. Besides, the MGM in test [1] was 15.5 µM.

As to `CC1(C)CCC2=C(O1)c1ccccc1/C(=N/c1ccccc1)C2=O`, the GI50 in the test with COLO 205 turned out to be 1550 nM; with CCRF-CEM, 1550 nM; in the test with SF-295, 1860 nM; with DU-145, 1560 nM; in the test with LOX IMVI, 220 nM; in the test on MDA-MB-435, 200 nM. Also, the results for the GI50 in the test on NCI-H23, in the test on OVCAR-5 and in the test with SN12C were 1230 nM, 1810 nM and 1120 nM, respectively. In addition, the MGM in test [1] is 1.17 µM.

In the case of `CC1(C)CCC2=C(O1)c1ccccc1C(=O)C2=O` [LAPACHONE], the GI50 came to 1780 nM with COLO 205; 1410 nM in the test with CCRF-CEM; 1540 nM with SF-295; 1740 nM in the test with DU-145; 310 nM in the test on LOX IMVI; 21400 nM with MDA-MB-435. The GI50 is 760 nM with NCI-H23, 1820 nM in the test with OVCAR-5 and 1450 nM in the test on SN12C. In addition, the MGM in test [1] was 1.12 µM.
